Experimental data published in PubChem BioAssay.

Assay: S. cerevisiae growth inhibition in restrictive medium, OD615, pilot screen, restrictive growth control, yeast lifespan reduction project (AID 706);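 further: modified DeaD lifespan yeast strain shifted to restrictive glucose medium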
Conditions: OD615, 48 h, at 10 µM, stronger effect = higher value;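 active means growth inhibition above a set limit, 3 SD over mean compound inhibition, in both replicates (cut at about 43% in these data); inconclusive means above the limit in only one replicate; inactive means at or below the limit in both replicates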
Summary of the method: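 Material: modified S. cerevisiae; buffer or medium: CSMM-D glucose medium; doses: one concentration, 10 µM final, 0.25% DMSO; incubation: 48 h compound exposure at 30 °C; detection: optical density at 615 nm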

Growth inhibition, inactive:
Cn1c(C(=O)N2CCN(c3ncccn3)CC2)cc2c(=O)n(C)c3ccccc3c21 8.57%
CC(=O)Nc1cc(NC(C)=O)c(CC(C)C)s1 2.99%
COc1ccc(Nc2cc(C)nc3nc(C)nn23)cc1Cl 13.4%
O=C(NC1CCCCCC1)C1C2C=CC3(CN(Cc4cccnc4)C(=O)C13)O2 (stereo unspecified) 8.75%
CCOC(=O)N1CCN(C(=O)CS(=O)Cc2nc(-c3cccc(C)c3)oc2C)CC1 (stereo unspecified) -16.8%
CCOC(=O)Cc1csc(NC(=O)Nc2ccccc2)n1 -12.1%
COc1ccccc1S(=O)(=O)Cc1ccc(C(=O)NCc2ccc3c(c2)OCO3)o1 -26.9%
CCOC(=O)N1CCN(C(=O)c2cc3cc(Br)ccc3oc2=O)CC1 -17.6%
Cn1cnnc1SCCC(=O)Nc1ccccc1 0.795%
Nc1c(C(=O)NCc2ccccc2)nnn1Cc1ccccc1 4.1%
CCC(=O)Nc1nnc(-c2ccco2)o1 -4.75%
O=C1C(C=NCc2ccco2)=C(O)c2ccccc21 -1.76%
CCOC(=O)c1cnc2ccc(C(=O)OC)cc2c1NCCN1CCOCC1 -2.95%
O=C(CSc1oc(-c2ccco2)nc1S(=O)(=O)c1ccc(Cl)cc1)NCC1CCCO1 (stereo unspecified) 2.77%
O=C(Cn1c(NCCCO)nc2ccccc21)c1cccs1 -2.54%
O=C(C1CC(c2ccc(F)cc2)=NO1)N1CCN(Cc2ccccc2)CC1 (stereo unspecified) -2.39%
